Assay results from different studies.
Compare with care: the assays were run in different laboratories.
Target: Serine/threonine-protein kinase WNK1 (WNK1, Homo sapiens, UniProt Q9H4A3)

| SMILES | assay | setting | measurement | value |
| --- | --- | --- | --- | --- |
| Cn1cncc1C1=CN(c2ncnc3[nH]cnc23)CCS1 | enzyme activity, inhibitor, radiometric | 50 nM | inhibition | 14.1% |
| CC(C)(C)c1nc2c(s1)c1nc(N)ncc1c1ccc(NS(=O)(=O)c3c(F)cccc3F)c(F)c12 | enzyme activity, inhibitor, radiometric | 1 µM | remaining activity | 103% |
| Cn1cc(Cl)c2c(Oc3c(F)cc(Nc4cc(Cl)nc(N)n4)cc3F)ccnc21 | cell-free assay, competition with immobilised ligand | 0.1 µM | remaining binding | 98% |
| FC(F)(F)Oc1cccc(-c2cnc3ccc(-c4ccncc4)nn23)c1 | enzyme activity, inhibitor, radiometric | 1 µM | activity vs control | 105% |
| N[C@@H]1CCN(c2nccc(-c3cnn4ncccc34)n2)C1 | binding | 1 µM | remaining binding | 100% |
| CO[C@@H](C)c1c(Nc2ccc([C@H](N(C)C(=O)C3CCS(=O)(=O)CC3)C(F)(F)F)cc2)cnc2cc(Cl)nn12 | cell-free assay, competition with immobilised ligand | 1 µM | remaining binding | 100% |
| CN(c1nccc(-c2cnn3ncccc23)n1)C1CC1 | binding | 1 µM | remaining binding | 100% |
| COc1cc(Nc2cnc(C#N)c(O[C@H](C)CN(C)C)n2)ncc1-c1cnn(C)c1 | enzyme activity, inhibitor, radiometric | 1 µM | remaining activity | 95% |
| O=C(Nc1cnn(-c2csc(C(=O)NC3COC3)c2)c1)Nc1ccccc1Cl | enzyme activity, inhibitor | 5 µM | remaining activity | 99.7% |
| CCCCN(CCCC)C(=O)CN1C[C@@H](c2cc(OC)c3c(c2)OCO3)[C@H](C(=O)O)[C@H]1CC(C)(C)CCC | cell-free assay, competition with immobilised ligand | 1 µM | remaining binding | 96.8% |
| CN1CC(Oc2cnc(C#N)cc2-c2ccn3nc(NC(=O)C4CC4)cc3c2)C1 | enzyme activity, inhibitor | 1 µM | inhibition | 17% |
| CN([C@@H]1CCc2c(CC(=O)O)c3cc(S(C)(=O)=O)ccc3n2C1)S(=O)(=O)c1ccc(F)cc1 | cell-free assay, competition with immobilised ligand | 1 µM | remaining binding | 95% |
| Cc1ccc(C(=O)NCc2ccsc2)cc1C#Cc1cn(C(C)C)c2ncnc(N)c12 | enzyme activity, inhibitor | 1 µM | activity vs control | 92% |
| C[C@@H]1CN(c2cc(-c3n[nH]c4ccc(OC5(C)CC5)cc34)ncn2)C[C@H](C)O1 | cell-free assay, competition with immobilised ligand | 0.1 µM | remaining binding | 89% |
| CS(=O)(=O)Nc1cccc(-c2csc(NC(=O)CSc3nc4nccnc4c(=O)n3CCc3ccccc3)n2)c1 | enzyme activity, inhibitor | 10 µM | inhibition | -3% |
